Data published in ChEMBL document CHEMBL1148429, “Penicillin-derived inhibitors that simultaneously target both metallo- and serine-beta-lactamases” (Bioorg Med Chem Lett, 2004).
In brackets after ≈: the same amount, converted by molar mass.

Key:
Beta-lactamase L1 = Beta-lactamase L1 (Stenotrophomonas maltophilia, UniProt P52700); experiment: Beta-Lactamase Inhibition of metallo-beta-lactamase representative class B (L1) enzyme
How it was run: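 For the metallo enzyme, inhibitor and enzyme were preincubated for 4 min. Concentrated nitrocefin was then added to give the final assay volume, and IC50 was determined.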

Staphylococcus aureus = experiment: Antibacterial activity was determined against the Staphylococcus aureus ATCC 29213 in presence of Piperacillin; assay type: functional
How it was run: (§1)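 MIC of piperacillin against β-lactamase-producing strains, with the piperacillin concentration varied and the inhibitor held constant at […].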

Beta-lactamase TEM = Beta-lactamase TEM (Escherichia coli, UniProt P62593); experiment: Beta-Lactamase inhibitory activity against representative class A (TEM-1) serine enzyme
Beta-lactamase TEM, sequence (P62593 whole entry): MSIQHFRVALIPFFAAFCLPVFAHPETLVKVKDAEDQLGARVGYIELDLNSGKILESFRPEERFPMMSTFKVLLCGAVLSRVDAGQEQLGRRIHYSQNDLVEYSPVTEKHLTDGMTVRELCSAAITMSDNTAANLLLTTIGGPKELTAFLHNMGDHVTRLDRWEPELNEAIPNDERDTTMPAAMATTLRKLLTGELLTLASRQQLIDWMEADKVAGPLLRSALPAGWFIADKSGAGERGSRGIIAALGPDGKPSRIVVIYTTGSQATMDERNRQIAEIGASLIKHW
How it was run: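 Serine β-lactamase assay: inhibitor preincubated with enzyme for 4 min in 100 µL, then an aliquot transferred into dilute nitrocefin substrate (1 mL final). IC50 is expressed as the inhibitor concentration in the 100 µL incubation, from multiple experiments.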

[1] = target: Beta-lactamase TEM (Escherichia coli) (UniProt P62593); experiment: Beta-Lactamase inhibitory activity against representative class A (TEM-1) serine enzyme from Escherichia coli ATCC 35218 in presence of Piperacillin; how it was run: as §1
Beta-lactamase TEM (Escherichia coli), sequence (P62593 whole entry): as above

[2] = target: T1, Metallo-beta-lactamase type 2 (Bacillus cereus, UniProt P14488); experiment: Inhibition of class B (BCII) metallo-beta-lactamase representative enzyme
T1 sequence (P14488 whole entry): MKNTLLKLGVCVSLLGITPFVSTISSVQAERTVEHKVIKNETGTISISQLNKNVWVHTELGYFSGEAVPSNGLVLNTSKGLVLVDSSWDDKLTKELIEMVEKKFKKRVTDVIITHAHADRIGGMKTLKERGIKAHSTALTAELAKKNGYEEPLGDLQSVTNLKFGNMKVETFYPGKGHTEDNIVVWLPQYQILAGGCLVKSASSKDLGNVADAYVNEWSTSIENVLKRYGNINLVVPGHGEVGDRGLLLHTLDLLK
How it was run: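 BCII metallo-β-lactamase assay: inhibitor and enzyme incubated together for 4 min in 970 µL, then concentrated nitrocefin added to 1 mL final volume. IC50 determined from nitrocefin hydrolysis.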

[3] = target: Beta-lactamase (Escherichia coli K-12) (UniProt P00811)
Beta-lactamase (Escherichia coli K-12), sequence (P00811 whole entry): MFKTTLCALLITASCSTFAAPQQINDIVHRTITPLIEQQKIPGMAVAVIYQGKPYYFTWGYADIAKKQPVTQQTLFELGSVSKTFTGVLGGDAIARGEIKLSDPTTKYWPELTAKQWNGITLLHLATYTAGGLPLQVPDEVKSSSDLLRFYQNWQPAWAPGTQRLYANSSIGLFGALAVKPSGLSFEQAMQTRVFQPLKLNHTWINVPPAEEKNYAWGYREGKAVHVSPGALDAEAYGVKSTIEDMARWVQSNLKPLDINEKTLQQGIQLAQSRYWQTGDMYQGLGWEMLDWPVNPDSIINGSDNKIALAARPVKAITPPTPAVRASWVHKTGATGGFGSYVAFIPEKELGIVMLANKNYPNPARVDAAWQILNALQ

Pseudomonas aeruginosa [4] = experiment: Synergistic activity against SPM-1 beta lactamase produced by Pseudomonas aeruginosa in presence of piperacillin (1:1) and compound 5c; S = susceptible
Pseudomonas aeruginosa [5] = experiment: Synergistic activity against SPM-1 beta lactamase produced by Pseudomonas aeruginosa in presence of piperacillin (1:1); R = Resistant
Pseudomonas aeruginosa [6] = experiment: Synergistic activity against VIM-1 beta lactamase produced by Pseudomonas aeruginosa presence of piperacillin (1:1); R = Resistant
Escherichia coli [7] = experiment: Synergic activity against IMP-1 beta lactamase produced by Escherichia coli in presence of piperacillin (1:1); R = Resistant; assay type: functional
Escherichia coli [8] = experiment: Synergic activity against IMP-1 beta lactamase produced by Escherichia coli in presence of piperacillin (1:1) and compound 5c; S = susceptible; assay type: functional
How it was run: (§2)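 Synergy with piperacillin against metallo-β-lactamase-producing strains (IMP-1; SPM-1, VIM-1 or VIM-7 carriers). The initial screen used […] at a 1:1 antibiotic:inhibitor ratio. Inhibitor was tested with tazobactam or DVR-II-183 added as a serine β-lactamase inhibitor, or without one.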

Pseudomonas aeruginosa [9] = experiment: Synergistic activity against VIM-7 beta lactamase produced by Pseudomonas aeruginosa presence of piperacillin (1:1); R = Resistant
Pseudomonas aeruginosa [10] = experiment: Synergistic activity against VIM-1 beta lactamase produced by Pseudomonas aeruginosa presence of piperacillin (1:1) and compound 5c; S = susceptible
Pseudomonas aeruginosa [11] = experiment: Synergistic activity against VIM-7 beta lactamase produced by Pseudomonas aeruginosa presence of piperacillin (1:1) and compound 5c; R = Resistant
[12] = Synergic activity against IMP-1 beta lactamase produced by Escherichia coli in presence of Piperacillin and Tazobactam; assay type: functional; how it was run: as §2
Pseudomonas aeruginosa [13] = experiment: Synergistic activity against VIM-1 beta lactamase produced by Pseudomonas aeruginosa in presence of Piperacillin; R = Resistant
Pseudomonas aeruginosa [14] = experiment: Synergistic activity against VIM-1 beta lactamase produced by Pseudomonas aeruginosa in presence of Piperacillin and Tazobactam; R = Resistant
Pseudomonas aeruginosa [15] = experiment: Synergistic activity against VIM-1 beta lactamase produced by Pseudomonas aeruginosa in presence of Piperacillin and compound 48; S = susceptible
[16] = Synergistic activity against VIM-7 beta lactamase produced by Escherichia coli in presence of Piperacillin; assay type: functional, plasmodium aeruginosa; conditions: Pseudomonas aeruginosa
[17] = Synergistic activity against SPM-1 beta lactamase produced by Pseudomonas aeruginosa in presence of Piperacillin and Tazobactam
Pseudomonas aeruginosa [18] = experiment: Synergistic activity against SPM-1 beta lactamase produced by Pseudomonas aeruginosa in presence of Piperacillin and Tazobactam; S = susceptible
[19] = Synergistic activity against VIM-7 beta lactamase produced by Escherichia coli in presence of Piperacillin and Tazobactam; assay type: functional, plasmodium aeruginosa; conditions: Pseudomonas aeruginosa; how it was run: as §2
Pseudomonas aeruginosa [20] = experiment: Synergistic activity against VIM-7 beta lactamase produced by Pseudomonas aeruginosa in presence of Piperacillin and Tazobactam; R = Resistant
[21] = Synergistic activity against SPM-1 beta lactamase produced by Pseudomonas aeruginosa in presence of Piperacillin
Escherichia coli [22] = experiment: Synergic activity against IMP-1 beta lactamase producing Escherichia coli in presence of Piperacillin and compound 48; S = susceptible; assay type: functional; how it was run: as §2
Pseudomonas aeruginosa [23] = experiment: Synergistic activity against VIM-7 beta lactamase produced by Pseudomonas aeruginosa in presence of Piperacillin; R = Resistant
[24] = Synergic activity against IMP-1 beta lactamase produced by Escherichia coli in presence of Piperacillin and DVRII183; assay type: functional; how it was run: as §2
Escherichia coli [25] = experiment: Synergic activity against IMP-1 beta lactamase produced by Escherichia coli in presence of Piperacillin and Tazobactam; S = susceptible; assay type: functional; how it was run: as §2
[26] = Synergic activity against IMP-1 beta lactamase produced by Escherichia coli in presence of Piperacillin; assay type: functional; how it was run: as §2
Escherichia coli [27] = experiment: Synergic activity against IMP-1 beta lactamase produced by Escherichia coli in presence of Piperacillin; S = susceptible; assay type: functional; how it was run: as §2
[28] = Synergistic activity against SPM-1 beta lactamase produced by Pseudomonas aeruginosa in presence of Piperacillin and DVRII183
Pseudomonas aeruginosa [29] = experiment: Synergistic activity against SPM-1 beta lactamase produced by Pseudomonas aeruginosa in presence of Piperacillin and compound 48; S = susceptible
[30] = Synergistic activity against VIM-1 beta lactamase produced by Escherichia coli in presence of Piperacillin and Tazobactam; assay type: functional, plasmodium aeruginosa; conditions: Pseudomonas aeruginosa; how it was run: as §2
[31] = Synergistic activity against VIM-7 beta lactamase produced by Escherichia coli in presence of Piperacillin and DVRII183; assay type: functional, plasmodium aeruginosa; conditions: Pseudomonas aeruginosa; how it was run: as §2
[32] = Synergistic activity against VIM-1 beta lactamase produced by Pseudomonas aeruginosa in presence of Piperacillin
Pseudomonas aeruginosa [33] = experiment: Synergistic activity against VIM-7 beta lactamase produced by Pseudomonas aeruginosa in presence of Piperacillin and compound 48; R = Resistant
Pseudomonas aeruginosa [34] = experiment: Synergistic activity against SPM-1 beta lactamase produced by Pseudomonas aeruginosa in presence of Piperacillin; S = susceptible
[35] = Synergistic activity against VIM-1 beta lactamase produced by Pseudomonas aeruginosa in presence of Piperacillin and DVRII183
Pseudomonas aeruginosa [36] = experiment: Synergistic activity against SPM-1 beta lactamase produced by Pseudomonas aeruginosa in presence of Piperacillin and Tazobactam; R = Resistant

Beta-lactamase L1, sequence (P52700 whole entry): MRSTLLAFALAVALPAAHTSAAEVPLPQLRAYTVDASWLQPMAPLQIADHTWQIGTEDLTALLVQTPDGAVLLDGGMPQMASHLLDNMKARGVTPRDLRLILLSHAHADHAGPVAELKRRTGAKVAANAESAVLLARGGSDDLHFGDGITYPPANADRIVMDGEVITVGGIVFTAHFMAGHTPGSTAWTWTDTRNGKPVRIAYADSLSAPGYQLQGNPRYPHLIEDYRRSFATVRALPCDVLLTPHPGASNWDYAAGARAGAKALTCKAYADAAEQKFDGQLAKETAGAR

CC1(C)[C@H](C(=O)O)N2C(=O)[C@H](S)[C@H]2S1(=O)=O
IC50 (Beta-lactamase L1): 7.6 µM | MIC (Staphylococcus aureus): 8 µg/mL | IC50 (Beta-lactamase TEM): 69.2 µM | MIC [1]: > 128 µg/mL | IC50 [2]: 106 µM | MIC [3]: 2 µg/mL (≈ 7.54 µM)

C[C@@]1(COC(=O)Cc2ccc(O)c(O)c2)S[C@@H]2/C(=C\c3ccccn3)C(=O)N2[C@H]1C(=O)O
Activity (Pseudomonas aeruginosa [4]): Susceptible | Activity (Pseudomonas aeruginosa [5]): Resistant | Activity (Pseudomonas aeruginosa [6]): Resistant | Activity (Escherichia coli [7]): Resistant | Activity (Escherichia coli [8]): Susceptible | Activity (Pseudomonas aeruginosa [9]): Resistant | Activity (Pseudomonas aeruginosa [10]): Susceptible | Activity (Pseudomonas aeruginosa [11]): Resistant

CC1(C)S[C@@H]2[C@@H](CO)C(=O)N2[C@H]1C(=O)O
IC50 (Beta-lactamase L1): > 200 µM | MIC (Staphylococcus aureus): 8 µg/mL | IC50 (Beta-lactamase TEM): 275 µM | MIC [1]: > 128 µg/mL | IC50 [2]: > 200 µM | MIC [3]: 4 µg/mL (≈ 17.3 µM)

CC1(C)S[C@@H]2[C@H](CO)C(=O)N2[C@H]1C(=O)O
IC50 (Beta-lactamase L1): > 200 µM | MIC (Staphylococcus aureus): 4 µg/mL | IC50 (Beta-lactamase TEM): 752 µM | MIC [1]: > 128 µg/mL | IC50 [2]: > 200 µM | MIC [3]: 4 µg/mL (≈ 17.3 µM)

CC1(C)[C@H](C(=O)O)N2C(=O)[C@@H](CS)[C@H]2S1(=O)=O
MIC [12]: 8 µg/mL | Activity (Pseudomonas aeruginosa [13]): Resistant | Activity (Pseudomonas aeruginosa [14]): Resistant | Activity (Pseudomonas aeruginosa [15]): Susceptible | MIC [16]: > 128 µg/mL | IC50 (Beta-lactamase L1): 0.1 µM | MIC [17]: 64 µg/mL | Activity (Pseudomonas aeruginosa [18]): Susceptible | MIC [19]: > 128 µg/mL | Activity (Pseudomonas aeruginosa [20]): Resistant | MIC [21]: 64 µg/mL | Activity (Escherichia coli [22]): Susceptible | Activity (Pseudomonas aeruginosa [23]): Resistant | MIC [24]: 8 µg/mL | MIC (Staphylococcus aureus): 2 µg/mL | Activity (Escherichia coli [25]): Susceptible | MIC [26]: 8 µg/mL | Activity (Escherichia coli [27]): Susceptible | MIC [28]: 64 µg/mL | Activity (Pseudomonas aeruginosa [29]): Susceptible | MIC [30]: > 128 µg/mL | MIC [1]: 8 µg/mL | MIC [31]: > 128 µg/mL | MIC [32]: > 128 µg/mL | IC50 [2]: 1.4 µM | Activity (Pseudomonas aeruginosa [33]): Resistant | Activity (Pseudomonas aeruginosa [34]): Susceptible | MIC [35]: 128 µg/mL | MIC [3]: 0.25 µg/mL (≈ 0.895 µM)

CC1(C)S[C@@H]2[C@@H](S)C(=O)N2[C@H]1C(=O)O
IC50 (Beta-lactamase L1): 36.9 µM | MIC (Staphylococcus aureus): 8 µg/mL | IC50 (Beta-lactamase TEM): 988 µM | MIC [1]: > 128 µg/mL | IC50 [2]: 17.2 µM | MIC [3]: 2 µg/mL (≈ 8.57 µM)

CC1(C)S[C@@H]2[C@H](S)C(=O)N2[C@H]1C(=O)O
IC50 (Beta-lactamase L1): 41.4 µM | MIC (Staphylococcus aureus): 8 µg/mL | IC50 (Beta-lactamase TEM): > 1000 µM | MIC [1]: > 128 µg/mL | IC50 [2]: 17.8 µM | MIC [3]: 2 µg/mL (≈ 8.57 µM)

CC1(C)[C@H](C(=O)O)N2C(=O)[C@H](CS)[C@H]2S1(=O)=O
Activity (Pseudomonas aeruginosa [14]): Resistant | IC50 (Beta-lactamase L1): 0.3 µM | Activity (Pseudomonas aeruginosa [36]): Resistant | Activity (Pseudomonas aeruginosa [20]): Resistant | MIC (Staphylococcus aureus): 4 µg/mL | Activity (Escherichia coli [25]): Susceptible | MIC [1]: 32 µg/mL | IC50 [2]: 12 µM | MIC [3]: 0.5 µg/mL (≈ 1.79 µM)
